Our source for the IC50 and Stability values is ChEMBL document CHEMBL4229376, “Optimization of the pharmacokinetic properties of potent anti-trypanosomal triazine derivatives” (Eur J Med Chem, 2018).

For data set [1], the system named is Trypanosoma brucei brucei. The experiment in a line: Antitrypanosomal activity against suramin-sensitive Trypanosoma brucei brucei Squib 427 after 72 hrs by resazurin dye-based fluorimetric analysis. The note with it: Squib 427, 72 h. It counts as functional, organism-based. (Resazurin is reduced to fluorescent resorufin, in cell work by metabolically active cells.)

The subject of data set [2] is Trypanosoma cruzi. Briefly: Antitrypanosomal activity against nifurtimox-sensitive Trypanosoma cruzi Tulahuen CL2 infected in human MRC5 SV2 cells assessed as reduction in parasite burden after 168 hrs by CPRG and Nonidet based spectrophotometric analysis. It counts as functional, organism-based. To be noted: Tulahuen CL2, MRC-5 SV2, 168 h.
The test system of data set [3] is Leishmania infantum. Briefly: Antileishmanial activity against Leishmania infantum MHOM/MA (BE)/67 amastigotes infected in primary peritoneal mouse macrophages after 120 hrs by giemsa staining-based microscopic analysis. It counts as functional, organism-based. To be noted: MHOM/MA (BE)/67, 120 h.
In data set [4] the test system is Plasmodium falciparum. Briefly: Antiplasmodial activity against chloroquine-resistant Plasmodium falciparum K1 infected in human erythrocytes after 72 hrs by Malstat reagent-based spectrophotometric analysis. To be noted: K1, 72 h. It counts as functional, organism-based.
Data set [5] in a line: Cytotoxicity against human MRC5 SV2 cells after 72 hrs by resazurin dye-based fluorimetric analysis. It counts as cell-based. To be noted: MRC-5 SV2, 72 h.
Data set [6] has as its system Peritoneal macrophage. The experiment in a line: Cytotoxicity against mouse primary peritoneal macrophages after 72 hrs by resazurin dye-based fluorimetric analysis. In kind it is cell-based.
A short description of data set [7]: Drug metabolism in mouse liver microsomes assessed as UGT mediated compound […] by measuring parent compound remaining at 5 uM after 15 mins in presence of UDPGA by UPLC/MS/ESI analysis. It counts as ADME. To be noted: 0.25 h. In outline:
(§1)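 Metabolic stability was run with mouse liver microsomal fraction (S9) and read as percent parent compound remaining over incubation time. Diclofenac served as the reference compound.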
For orientation: Liver microsomes are vesicles of endoplasmic reticulum, rich in cytochrome P450 enzymes.

Data set [8] is described as follows: Drug metabolism in mouse liver microsomes assessed as UGT mediated compound […] by measuring parent compound remaining at 5 uM after 30 mins in presence of UDPGA by UPLC/MS/ESI analysis. To be noted: 0.5 h. It counts as ADME. In outline: as §1
A short description of data set [9]: Drug metabolism in mouse liver microsomes assessed as UGT mediated compound […] by measuring parent compound remaining at 5 uM after 60 mins in presence of UDPGA by UPLC/MS/ESI analysis. In kind it is ADME. To be noted: 1 h. Put shortly:
as §1

In general, IC50 refers to the concentration needed to halve the response being measured. `Cc1cc(C)c(Oc2nc(N)nc(Nc3ccc(Cl)cc3)n2)c(C)c1`: the IC50 came out at 1.5 µM in data set [1]; 3.1 µM in [2]; 8.1 µM in data set [3]; 26.6 µM in [4]; 6.4 µM in data set [5]; 8 µM in data set [6].

In the case of `O=C(O)Cc1ccccc1Nc1c(Cl)cccc1Cl` [DICLOFENAC], the Stability stood at 38% in [7], 28% in data set [8] and 30% in data set [9].

Regarding `Cc1cc(C)c(Oc2ncnc(Nc3ccc(F)cc3)n2)c(C)c1`, the half-inhibitory concentration (IC50) in data set [1] was 31.1 µM; in data set [2], 7.9 µM; in data set [3], 10.8 µM; in data set [4] it was 29.6 µM; in data set [5], 8 µM; in data set [6], above 64 µM.

For the compound `Cc1cc(Br)c(Nc2nc(N)nc(Nc3ccc(F)cc3)n2)c(Br)c1`, the IC50 is 7.1 µM in data set [1]; above 64 µM in [2]; above 64 µM in data set [3]; above 64 µM in data set [4]; 6.7 µM in data set [5]; above 64 µM in data set [6].

Take `Nc1nc(Nc2ccc(F)cc2)nc(Nc2ccc(F)cc2)n1`: the IC50 was 2.8 µM in data set [1]; above 64 µM in [2]; above 64 µM in data set [3]; above 64 µM in data set [4]; above 64 µM in [5]; above 64 µM in data set [6].

As for `Cc1ccc(Nc2nc(N)nc(Nc3ccc(C#N)cc3)n2)c(Cl)c1`, the IC50 in data set [1] is 7.7 µM; in [2] it was above 64 µM; in data set [3], 50.8 µM; in data set [4], 29.8 µM; in data set [5], above 64 µM; in data set [6], above 64 µM.

On to `Cc1cc(C)c(Oc2nc(N)nc(Nc3cc(F)cc(F)c3)n2)c(C)c1`, for which the IC50 in data set [1] came to 1.3 µM; in [2], 2.3 µM; in data set [3] it was 8.1 µM; in data set [4] it was 17.4 µM; in [5], 4.4 µM; in data set [6], 8 µM.

`Cc1ccc(Oc2nc(N)nc(Nc3ccccc3)n2)cc1`: the IC50 in data set [1] was 1.1 µM; in data set [2], above 64 µM; in [3] it was 32.5 µM; in data set [4] it was above 64 µM; in data set [5], above 64 µM; in data set [6] it was 32 µM.

As to `Cc1ccc(Nc2nc(N)nc(Nc3c(Br)cc(C)cc3Br)n2)cc1`, the IC50 is 9.1 µM in [1]; above 64 µM in data set [2]; 32.5 µM in [3]; above 64 µM in data set [4]; 8.1 µM in [5]; 32 µM in data set [6].

Take `Cc1ccc(Nc2nc(N)nc(Nc3ccc(C#N)cc3)n2)cc1`: the concentration for half-maximal inhibition (IC50) in data set [1], in [2], in data set [3], in [4], in data set [5] and in data set [6] was above 64 µM each time.

As for `Cc1ccc(Oc2nc(N)nc(Nc3ccc(C#N)cc3)n2)cc1`, the IC50 in [2] is 8 µM; in data set [3], above 64 µM; in data set [4], above 64 µM; in [5], above 64 µM; in data set [6] it was above 64 µM.

For the compound `Cc1cc(C)c(Oc2ncnc(Nc3ccccc3)n2)c(C)c1`, the IC50 in data set [1] is 32.5 µM; in data set [2] it was 8.2 µM; in [3] it was 24 µM; in data set [4], 31.5 µM; in data set [5], 17.8 µM; in data set [6], 32 µM.

`CC/C(=C(\c1ccccc1)c1ccc(OCCN(C)C)cc1)c1ccccc1` [TAMOXIFEN]: the IC50 in data set [5] was determined as 10.2 µM.

On to `Cc1cc(C)c(Oc2nc(Nc3ccc(F)cc3)nc(N3CCCCC3)n2)c(C)c1`, for which the IC50 in [1] was 8.2 µM; in data set [2], 2.4 µM; in data set [3], 8.1 µM; in [4] it was 5.4 µM; in [5], above 64 µM; in [6], 32 µM.

Regarding `Cc1cc(C)c(Oc2nc(N)nc(Nc3ccc(C(F)(F)F)cc3)n2)c(C)c1`, the IC50 in data set [1] was determined as 6.9 µM; in [2] it was 2.4 µM; in data set [3], 8.1 µM; in data set [4] it was 8.8 µM; in [5], 6.5 µM; in data set [6] it was 8 µM.

On to `Nc1nc(Nc2ccc(F)cc2)nc(Sc2ccc(F)cc2)n1`, for which the IC50 was above 64 µM in [1]; 6.9 µM in data set [2]; 8.1 µM in data set [3]; above 64 µM in data set [4]; above 64 µM in data set [5]; 8 µM in [6].

In the case of `N#Cc1ccc(Nc2nc(N)nc(Nc3ccc(F)cc3)n2)cc1`, the half-inhibitory concentration (IC50) is 39.8 µM in data set [1]; 9 µM in [2]; 32.5 µM in data set [3]; 26.4 µM in [4]; above 64 µM in data set [5]; 32 µM in [6].

`Cc1cc(F)cc(C)c1Nc1nc(N)nc(Nc2ccc(C#N)cc2)n1`: the IC50 in data set [1] is 7.9 µM; in [2], 7.9 µM; in data set [3] it was 9.5 µM; in data set [4], 8.3 µM; in data set [5] it was 23.7 µM; in [6] it was 32 µM.

On to `CC1CS(=O)(=O)CCN1/N=C/c1ccc([N+](=O)[O-])o1` (stereo not drawn) [NIFURTIMOX], for which, in data set [2], the half-inhibitory concentration (IC50) came to 0.9 µM.

For the compound `CNc1nc(Nc2ccc(F)cc2)nc(Oc2c(C)cc(C)cc2C)n1`, the IC50 is 10.9 µM in data set [1]; 7.8 µM in data set [2]; 24 µM in [3]; 20.2 µM in [4]; above 64 µM in data set [5]; 32 µM in data set [6].

`Cc1cc(C)c(Oc2nc(N)nc(Oc3ccc(F)cc3)n2)c(C)c1`: the IC50 is 4.3 µM in data set [1]; above 64 µM in data set [2]; 8.1 µM in data set [3]; above 64 µM in data set [4]; above 64 µM in [5]; 8 µM in data set [6].

In the case of `Cc1cc(C)c(Oc2nc(N)nc(Nc3c(F)cccc3F)n2)c(C)c1`, the IC50 in [1] is above 64 µM; in [2] it was above 64 µM; in [3] it was 32.5 µM; in data set [4], above 64 µM; in data set [5] it was above 64 µM; in data set [6] it was 32 µM.
